# Screening data (PubChem)
# Only some compounds are listed: those with a hit (about 2.2% of all), similar ones and a draw of the others.
# MT stabilizer = microtubule stabilization, imaging screen; % tubulin-high responders, % at 10 µM; 0.83% of 200,000 active; HeLa tubulin immunostaining HCS, 24 h; share of cells brighter than vehicle mean+2SD;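 active = plate Z-score above 3 for both tubulin-high and condensed-nucleus cell shares, with cell loss under 80%, at 10 µM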;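 note: anti alpha tubulin signal scored within the nucleus-defined area of each cell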
# IEC-6 cytotox = counter-screen for KLF5 inhibitors: cytotoxicity in IEC-6 cells; IEC-6 cytotoxicity, luminescence viability; 0.78% of 290,000 active; inhibition, % at 5 µM; in the data active = inhibition above about 22%;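 note: 0% = plate median of test compound wells and 100% = cytotoxic reference compound wells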
# APP 5UTR inh = APP translation inhibition; SH-SY5Y APP 5'UTR-luciferase reporter, luminescence; inhibition, % at 2 µM; 0.82% of 190,000 active;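 active = inhibition above a set limit, derived from the sample mean plus 3 SD, cut at about 45% in these data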
# b-catenin transl = alters nuclear translocation of beta-catenin in HeLa cells. immunofluorescence imaging. nuclear translocation activity, % at 5 µM. 0.3% of 190,000 active;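 active = nuclear translocation activity above 50% at 5 µM, with a well cell count of 50 or more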;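 note: per-cell ratio of nuclear to cytoplasmic median beta-catenin stain intensity; plate controls were DMSO negative control for no effect and GSK-3 inhibitor IX positive control for full effect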
#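 Test system: human HeLa cell line; Doses: 5 µM primary, 0.02–20 µM confirmation; Incubation: 24 h compound exposure, 37°C; Detection: beta-catenin immunofluorescence imaging with DAPI; Read-out: beta-catenin nuclear/cytoplasmic ratio, % activation.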
# Ba/F3 V617F tox = reduce viability of Ba/F3 cells dependent on JAK2V617F; Ba/F3 EpoR-JAK2V617F viability, ATP luminescence; inhibition, % at 5.6 µM; 1.1% of 220,000 active; AID 1446;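 active = inhibition above the campaign mean plus 3 SD over all tested compounds, cut at about 24% in these data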;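 note: cytokine-independent growth of Ba/F3 cells driven by EpoR plus mutant JAK2; 0% = DMSO-treated cells and 100% = JAK inhibitor I control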
# BaF3 tox = parental Ba/F3 viability inhibition as JAK2V617F counter-screen; CellTiter-Glo ATP luminescence; inhibition, % at 5.6 µM; 1.1% of 220,000 active; AID 1486;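 active = inhibition above a per-campaign cutoff, the mean inhibition of all tested compounds plus 3 SD, cut at about 27% in these data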;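 note: 0% = DMSO wells and 100% = JAK Inhibitor I control wells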
# The depositor's hits bear a star; nt = no result shown.
SMILES,MT stabilizer,IEC-6 cytotox,APP 5UTR inh,b-catenin transl,Ba/F3 V617F tox,BaF3 tox
Cc1ccccc1Cn1c(C(=O)OC(C)C)cc2c1ccn2C,3,10,-2,0,0,0
COc1ccc(CNC(=S)NC(C)CCc2ccccc2)cc1 (centres undefined),5,-5,12,3,0,6
C/C(=N\NC(=S)Nc1ccc(F)cc1)c1ccc2c(c1)OCCO2,22*,-4,-26,nt,-3,3
Clc1ccc2nc3c4ccccc4cnn3c2c1,17*,3,-217,0,1,2
O=C(Nc1ccc(Cl)c(Cl)c1)Nc1nnc(CSc2ccccc2)s1,3,4,14,0,-1,3
CC(Cn1cnc2ccccc21)C(=O)O (centres undefined),4,-3,56*,-4,-4,4
O=S(=O)(c1cc(-c2nnc(-c3ccc(Br)cc3)o2)ccc1Br)N1CCCCCC1,43*,-1,-6,-2,-4,-3
CC(=O)c1coc2c1cc(O)c1ccccc12,3,0,-30,nt,-4,2
COC(=O)c1cc(Cl)c(NC(=O)/C=C/c2ccc(OC)cc2)cc1OC,26*,-6,24,8,-1,1
Cc1sc2ncnc(N3CCN(CCOc4ccc(Cl)cc4)CC3)c2c1C,1,6,3,0,11,31*
O=C(O)c1cccc(-n2cc(-c3cccc(C(F)(F)F)c3)cn2)c1,nt,1,nt,nt,nt,nt
CCCCCCN1C=CC(=C2C(=O)c3ccccc3C2=O)C=C1,1,5,-48,-4,5,11
COc1ccc2nc(SCC(=O)N3CC(=O)Nc4ccccc43)c(C#N)cc2c1,27*,2,60*,nt,0,3
CCOC(=O)Cc1ccc(NC(=O)c2ccc(C(C)(C)C)cc2)cc1,1,11,71*,-2,-1,0
Cc1ccc2nc(-c3ccc(NC(=S)NC4CC(C)(C)NC(C)(C)C4)cc3)sc2c1,34,4,-168,72*,2,10
S=c1nc[nH]c2c1ncn2C1CCCO1 (centres undefined),nt,78*,nt,0,63*,44*
Cc1ccccc1C(=O)NC(CC(C)C)C(=O)Nc1cccc(S(=O)(=O)N(C)C)c1 (centres undefined),5,1,-2,-2,11,42*
CC(=O)Nc1cc(OC(C)=O)c2nonc2c1OC(C)=O,35,100*,17,3,101*,103*
COc1ccccc1CCNC(=O)C(=O)NCC1OCCN1S(=O)(=O)c1ccc2c(c1)OCCO2 (centres undefined),nt,-4,nt,nt,nt,nt
CC(=O)NC1=C(N(C)C2CCS(=O)(=O)C2)C(=O)c2ccccc2C1=O (centres undefined),2,0,2,0,1,10
COc1ccc(Br)cc1/C=C/C(=O)c1ccc(NC(C)=O)cc1,8,-2,38,52*,22,-1
COc1ccc(/C=N/NC(N)=S)cc1,nt,-2,nt,0,0,-1
COc1ccc(-c2cc(-c3cccs3)c(C#N)c(SCC(=O)NCc3ccco3)n2)cc1,20*,0,96*,94*,7,7
CCc1cccc(C)c1NC(=S)N(CCCN1CCOCC1)Cc1cccnc1,2,-2,-14,nt,-2,-3
CCCCOc1ccc(C)cc1CN(CCO)CCO,2,2,-13,nt,1,4
SMILES,MT stabilizer,IEC-6 cytotox,APP 5UTR inh,b-catenin transl,Ba/F3 V617F tox,BaF3 tox
CCn1c(SCC(=O)N/N=C/c2ccc(C)s2)nc2ccccc21,20*,11,4,46,-1,7
Cc1cc(C(=O)N/N=C/c2ccc(N(C)C)cc2)c2ccccc2n1,5,22,46*,4,8,9
Cc1ccc(C(=O)NCCC(=O)NCc2cc(=O)n(C)c(=O)n2C)cc1,nt,4,nt,nt,nt,nt
NC(=O)C[n+]1cccc(C(=O)Nc2ccccc2)c1,nt,-12,nt,nt,nt,nt
Cc1ccc(-c2nc(SC(C)C(=O)N3CCOCC3)n[nH]2)cc1 (centres undefined),nt,0,nt,nt,nt,nt
Cn1c(-c2ccccc2[N+](=O)[O-])[n+](C)c2ccccc21,nt,-2,nt,-1,57*,58*
CCN1/C(=C/c2cc[n+](CCCS(=O)(=O)[O-])c3ccccc23)Sc2ccccc21,11,-1,-12,-2,4,4
Cc1cc(C(=O)CSc2nc3ccccc3c(=O)[nH]2)c(C)n1CC1CCCO1 (centres undefined),2,4,-103,1,35*,40*
COc1ccc(NS(=O)(=O)NC(=O)c2c[nH]c3ccccc23)cc1,nt,-2,nt,nt,nt,nt
Cc1ccnc(NC(=O)C2CC(=O)N(c3ccc4c(c3)OCCO4)C2)c1 (centres undefined),nt,-6,nt,nt,nt,nt
Cc1cc(C)c(C(=O)NCCCN2CCOCC2)c(C)c1,nt,-6,nt,nt,nt,nt
Cc1nccn1CCCNC(=O)CC1C(=O)NCCN1Cc1ccc(F)cc1Cl (centres undefined),nt,-4,nt,nt,nt,nt
O=C1CC(=O)Nc2cc(S(=O)(=O)N3CCN(c4ccc([N+](=O)[O-])cc4)CC3)ccc2N1,nt,1,nt,nt,nt,nt
CCc1ccc(Nc2cc(=O)n(C3CCCCC3)c(=O)[nH]2)cc1,3,-14,-20,nt,-2,2
COc1ccc(/C=N/NC(=O)c2cccc(NC(C)=O)c2)c(C(=O)O)c1OC,2,-6,5,-1,1,5
COc1ccc(OC)c(C2C3=C(COC3=O)Nc3cc4c(cc32)OCO4)c1 (centres undefined),10,94*,95*,111*,96*,91*
Cc1oc2c(CN3CCOCC3)c(O)ccc2c(=O)c1-c1ccc(Cl)cc1,nt,5,nt,-3,41*,48*
Cc1ccc2c(c1)c1ccc3c(c1n2C)C(=O)C=CC3=O,nt,4,nt,0,1,1
COC(=O)N/N=C/c1cc(Br)ccc1O,3,2,2,0,3,10
COc1cc([N+](=O)[O-])cc(/C=N/NC(=O)c2ccc(NC(=O)c3ccc(C)cc3)cc2)c1O,23,-5,87*,-1,-1,1
Cc1ccc(Cc2c(C)nc3nc(SCC(=O)NCc4ccco4)nn3c2C)cc1,22*,5,10,156*,2,6
COc1ccc(/C=N/NC(=O)c2ccc(N)cc2)cc1Cn1cc([N+](=O)[O-])cn1,12*,1,12,0,-3,0
COc1cccc(CN(C)C(=O)CSc2nc3ccccc3[nH]2)c1OC,nt,4,nt,nt,nt,nt
N=C1C(c2nc3ccccc3s2)=C(O)CN1c1ccccc1,28*,14,-17,0,3,4
CCC(C)N1CC(O)=C(c2nc3ccccc3[nH]2)C1=N (centres undefined),3,5,-35,-8,-1,90*
